From PubChem BioAssay
Inconclusive results are not listed. Activity calls are given as the source filed them.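 Rule for the calls, unless noted: active = inhibition over a set limit, the all-compound mean plus 3 SD, in both replicate runs; inconclusive = over that limit in just one replicate run; inactive = at or under that limit in both runs.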

Legend:
[1] = OD615 S. cerevisiae growth inhibition, permissive medium, pilot counter-assay, permissive growth control for S. cerevisiae lifespan shortening project (AID 705;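 active = growth inhibition above 25% in both replicates, a cutoff set 3 SD above the mean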); settings: OD615, 24 h, at 10 µM, stronger effect = higher value
Outline: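 System – S. cerevisiae with engineered DeaD lifespan system · Buffer or medium – SC raffinose/galactose permissive medium · Schedule – cells pre-grown 4 h, then 24 h compound exposure, 30 °C humidified · Technique – culture turbidity as optical density at 615 nm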

[2] = Restrictive medium S. cerevisiae growth inhibition, OD615, pilot screen of yeast lifespan reduction project, restrictive growth control (AID 706;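 active = growth inhibition above a set limit, 3 SD over mean compound inhibition, in both replicates, cut at about 43% in these data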;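 note: modified DeaD lifespan yeast strain shifted to restrictive glucose medium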); settings: OD615, 48 h, at 10 µM, stronger effect = higher value
Outline: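 Material: engineered S. cerevisiae DeaD strain / Medium: glucose-based CSMM-D restrictive medium / Compound: single dose of 10 µM compound final, 0.25% DMSO / Timing: 4 h pre-incubation, 48 h exposure at 30 °C / Technique: OD615 absorbance reading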

[3] = viability gain of MRP-1-high H69AR cells under doxorubicin, pilot screen, MRP-1 activator project, CellTiter-Glo, duplicate (AID 807;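 active = viability increase at or above a cutoff of the median across tested compounds plus 3 SD, cut at about 8.5% in these data, passing the limit was not always enough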;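 note: compound pretreatment 18-22 h then 72 h combined with doxorubicin; 0% = doxorubicin alone and 100% = vehicle without doxorubicin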); settings: H69AR viability with doxorubicin, CellTiter-Glo luminescence; at 10 µM; stronger effect = higher value
[4] = growth suppression of beta-catenin knockout HCT116, pilot screen, human colon tumor cells (AID 823;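 active = cell viability at or below a set limit in both duplicate runs, the limit being the all-compound median minus 4 SD, cut at about 23% in these data, passing the limit was not always enough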;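 note: 0% = wells killed by 20 µM Hyamine and 100% = untreated DMSO cell wells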); settings: CellTiter-Glo, 60 h, at 10 µM, stronger effect = lower value
[5] = growth suppression of PTEN-deleted HCT116, pilot screen, cell-based, HCT116 clonal line, CellTiter-Glo (AID 824;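 active = viability at or below 27.92% in each of two runs, the all-compound median minus 4 SD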;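 note: 0% = 20 µM Hyamine control and 100% = vehicle cell control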); settings: 60 h, at 10 µM, stronger effect = lower value
[6] = inhibitors of the yeast RAM network, pilot screen, dse1pr::URA3 reporter, 5-FOA selection (AID 869);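 note: 0% = DMSO wells with no growth and 100% = 10 µM 1-NA-PP1 with full growth; RAM network block rescues cells from 5-FOA so hits raise OD615 growth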; settings: S. cerevisiae dse1pr::URA3 5-FOA growth, OD615, 2 d, at 10 µM, stronger effect = higher value
[7] = RAM signaling pathway blockade in yeast – S. cerevisiae, Pdr1DBD-CYC8 efflux-inhibited sensitized strain, primary screen (AID 1298;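 active = RAM network inhibition above 8.4% in each of two replicates, 3 SD over the compound average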;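 note: 0% = DMSO untreated cells without growth and 100% = 10 µM 1-NA-PP1 full growth; higher means more yeast growth rescued from 5-FOA killing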); settings: S. cerevisiae cbk1-as DSE1-URA3 strain, 5-FOA growth OD615, 2 d; at 50 µM; stronger effect = higher value
[8] = Recombinant Mtb pantothenate synthetase (PanC) inhibitors, coupled enzyme, confirmatory (AID 375; call rule not given here); settings: coupled enzyme assay; measured here: coupling enzymes IC50 repeat trials unless noted
[9] = target: Pantothenate synthetase (Mycobacterium tuberculosis (strain ATCC 25618 / H37Rv)) (UniProt P9WIL5); assay: as above; settings: coupled enzyme assay; at 10 µM, stronger effect = higher value
Chain of Pantothenate synthetase (Mycobacterium tuberculosis (strain ATCC 25618 / H37Rv)) (P9WIL5 whole entry, looked up): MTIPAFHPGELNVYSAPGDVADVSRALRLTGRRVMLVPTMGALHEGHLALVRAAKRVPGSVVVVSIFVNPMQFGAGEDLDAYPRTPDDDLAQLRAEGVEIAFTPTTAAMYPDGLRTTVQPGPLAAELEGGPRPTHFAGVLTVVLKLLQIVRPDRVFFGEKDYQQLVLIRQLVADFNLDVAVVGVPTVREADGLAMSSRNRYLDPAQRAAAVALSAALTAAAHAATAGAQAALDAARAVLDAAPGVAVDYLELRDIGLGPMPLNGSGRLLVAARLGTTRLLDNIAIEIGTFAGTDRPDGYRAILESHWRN

O/N=C/c1c[nH]c2ccccc12
inactive: growth inhibition [1] 4.87% | growth inhibition [2] 0.865% | viability increase [3] -4.62% | viability [4] 99.9% | viability [5] 94.4% | inhibition [6] 2.54% | RAM network inhibition [7] 3.59%

O=C(NC1(C(F)(F)F)Oc2ccccc2O1)N1CCC2(CC1)OCCO2
inactive: growth inhibition [1] -4.29% | growth inhibition [2] 1.45% | viability increase [3] -5.11% | viability [4] 51.5% | viability [5] 79.8% | inhibition [6] 0.465% | RAM network inhibition [7] 0.45%

CC12CCC(=O)C=C1CCC1C2CCC2(C)C(O)CCC12 (stereo not given)
inactive: growth inhibition [1] 5.38% | growth inhibition [2] 6.93% | viability increase [3] -3.17% | viability [4] 89.5% | viability [5] 94% | inhibition [6] 0.475% | RAM network inhibition [7] 1.32%

COc1ccc(CN2CC3CC(C2)c2cccc(=O)n2C3)cc1OC (stereo not given)
inactive: growth inhibition [1] -11.4% | growth inhibition [2] -6.36% | viability increase [3] -1.47% | viability [4] 93.2% | viability [5] 93.7% | inhibition [6] 2.04% | RAM network inhibition [7] 1.09%

C=Cn1ccnc1P(=S)(c1nccn1C=C)C1CCCCC1
inactive: growth inhibition [1] 0.2% | growth inhibition [2] -2.3% | viability increase [3] -1.76% | viability [4] 92.3% | viability [5] 93.1% | inhibition [6] 0.82% | RAM network inhibition [7] 3.48%

Cc1ccc2c(c1)C1CN(C)CCC1N2C(=O)c1ccco1 (stereo not given)
inactive: growth inhibition [1] -2.01% | growth inhibition [2] -12.5% | viability increase [3] -3.67% | viability [4] 85.4% | viability [5] 91.9% | inhibition [6] 1.32% | RAM network inhibition [7] 2.85%

CC1(C)CN=C(Nc2ccc(F)c(F)c2)S1
inactive: growth inhibition [1] -7.04% | growth inhibition [2] -4.74% | viability increase [3] 0.98% | viability [4] 111% | viability [5] 101% | inhibition [6] 0.8% | RAM network inhibition [7] 6.13%

CCCOC(=O)COc1cc(C)cc2oc(=O)c3c(c12)CCC3
inactive: growth inhibition [1] -10.1% | growth inhibition [2] -13.8% | viability increase [3] 1.68% | viability [4] 88% | viability [5] 86.1% | inhibition [6] 1.03% | RAM network inhibition [7] 4.39%

CN(C)C(=O)Oc1ccc(C(=O)c2ccccc2)cc1
inactive: growth inhibition [1] -2.66% | growth inhibition [2] 5.16% | viability increase [3] 1.59% | viability [4] 101% | viability [5] 95.1% | inhibition [6] 0.43% | RAM network inhibition [7] 0.92%

FC(F)(F)/C(=N\P(=S)(N1CCOCC1)N1CCOCC1)N1CCOCC1
inactive: growth inhibition [1] 6.63% | growth inhibition [2] -10.3% | viability increase [3] -1.97% | viability [4] 94.9% | inhibition [6] 1.79% | RAM network inhibition [7] 5.4%

Cc1ccccc1Cn1nc(C)c(NC(=O)c2noc3c2CC(C(C)(C)C)CC3)c1C (stereo not given)
inactive: outcome [9]
> 100 µM: IC50 [8]

CN1CCN(c2ncnc3ccc(Br)cc23)CC1
inactive: growth inhibition [1] -1.88% | growth inhibition [2] 5.46% | viability increase [3] -1.88% | viability [4] 94.2% | viability [5] 98.4% | inhibition [6] -0.575% | RAM network inhibition [7] 2.92%

COc1cccc(N2C(=O)CC(=O)NC2=O)c1
inactive: growth inhibition [1] -5.82% | growth inhibition [2] -6.37% | viability increase [3] -0.55% | viability [5] 108% | inhibition [6] 1.5% | RAM network inhibition [7] 1.99%

COc1ccc(-c2cc(C(=O)Nc3cc(C)n(Cc4ccc(Cl)cc4)n3)no2)cc1OC
> 100 µM: IC50 [8]
inactive: outcome [9]

CN(C)C(=O)Oc1ccc(OC(=O)N(C)C)cc1
inactive: growth inhibition [1] 1.07% | growth inhibition [2] -14.3% | viability increase [3] 0.6% | viability [4] 104% | viability [5] 99.5% | inhibition [6] 1.02% | RAM network inhibition [7] -0.32%

CCN(c1ccc(C(O)(C(=O)OC)C(F)(F)F)cc1)S(=O)(=O)c1ccccc1 (stereo not given)
inactive: growth inhibition [1] -4.31% | growth inhibition [2] -3.91% | viability increase [3] 0.9% | viability [4] 99.4% | viability [5] 102% | inhibition [6] -0.62% | RAM network inhibition [7] 4.74%

COc1cc(C2SCC(=O)Nc3c2c(=O)[nH]n3C2CCCCCC2)cc(OC)c1OC (stereo not given)
inactive: growth inhibition [1] -22.7% | growth inhibition [2] -4.26% | viability increase [3] -2.62% | viability [4] 92.6% | inhibition [6] 2.39% | RAM network inhibition [7] 2.76%

CN1C(=O)C(Cc2cccs2)C(=O)N(C)C1=O
inactive: growth inhibition [1] -5.75% | growth inhibition [2] -4.64% | viability increase [3] 0% | viability [4] 100% | viability [5] 98.9% | inhibition [6] 0.795% | RAM network inhibition [7] 4.94%

CN(C)c1ccc(CN2CC=C(c3ccc(F)cc3)CC2)cc1
inactive: growth inhibition [1] -15.2% | growth inhibition [2] -10.7% | viability increase [3] -2.99% | viability [4] 86.6% | viability [5] 96.5% | inhibition [6] 1.31% | RAM network inhibition [7] 1.92%
